Experimental data published in article PMC4608532 (ChemistryOpen, 2015).

System: HUVEC
Assay: In vitro morphogenesis assay on HUVEC plated on Matrigel, VEGF-stimulated
Type: cell-based, Human
Settings: 5 h incubation
In short: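 HUVEC (passages 2–10) were maintained at 37 °C, 5% CO2 in medium with 2% FBS and growth factors. 2.5×10^4 cells were seeded on pre-polymerized Matrigel and incubated for 5 h at 37 °C with or without test compound, under VEGF 10 ng mL−1 stimulation. Networks were imaged by phase contrast and scored as total branch length in pixels, with open ramifications counted as branches. Data were normalized to VEGF alone and given as mean±S.D. of 4–10 experiments, with a two-tailed paired Student's t test.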

Substance | effect on new capillary network formation induced by VEGF165 (in words) (VEGF165 10 ng mL−1) | VEGF-induced morphogenesis, % of VEGF alone (1 μM, VEGF 10 ng mL−1, length of branches, p>0.05)
cyclo[DKP-RGD] [Compound 1] | markedly decreased | –
Ac-KQMYLELGYATIKWL-NH2 [Compound 14, Ac-Lys-Gln-Met-Tyr-Leu-Glu-Leu-Gly-Tyr-Ala-Thr-Ile-Lys-Trp-Leu-amide] | – | 82 %±21%
